Measurements: paper PMC7530031 (Neuropharmacology, 2020)
“Also recorded” adds a separate entry of the source. Read-outs that look alike come from different tables or passages of the source. Each block holds one compound with its values, some of them ahead of it.

Assays:
GluN1/GluN3 receptors [1] = conditions: ref Kvist et al., 2013a; cited from earlier work
GluN1/GluN3 receptors [2] = conditions: ref Grand et al., 2018; cited from earlier work
[3] = system: GluK1–2 and GluK2/GluK5 kainate receptors; assay: Selectivity test in Xenopus oocytes: kainate receptors; type: cell-based, human; conditions: 20 μM; 100 μM glutamate (GluK2/K5: 100 μM AMPA)
[4] = target: alpha7 nicotinic receptors (Rattus norvegicus, UniProt Q05941); assay: Selectivity test in Xenopus oocytes: alpha7 nicotinic receptors; type: cell-based; conditions: 20 μM; 300 μM acetylcholine
Sequence of alpha7 nicotinic receptors (Q05941 23-502): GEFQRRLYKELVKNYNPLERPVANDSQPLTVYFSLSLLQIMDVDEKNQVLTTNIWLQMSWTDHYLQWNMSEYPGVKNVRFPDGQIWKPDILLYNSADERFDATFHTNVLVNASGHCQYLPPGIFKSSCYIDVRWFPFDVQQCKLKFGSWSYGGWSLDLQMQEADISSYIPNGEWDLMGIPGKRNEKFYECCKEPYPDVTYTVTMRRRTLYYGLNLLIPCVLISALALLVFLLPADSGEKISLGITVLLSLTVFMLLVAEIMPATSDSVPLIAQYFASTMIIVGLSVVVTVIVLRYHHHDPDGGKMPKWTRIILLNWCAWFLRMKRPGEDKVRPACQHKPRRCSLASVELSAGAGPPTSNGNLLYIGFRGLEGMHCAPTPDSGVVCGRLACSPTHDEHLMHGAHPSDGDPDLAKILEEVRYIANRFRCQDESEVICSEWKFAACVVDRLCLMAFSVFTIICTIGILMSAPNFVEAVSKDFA

[5] = target: rat GluN1–4a^FA,TL/GluN3B receptors (Rattus norvegicus, UniProt P35439+Q8VHN2, F484A/T518L); type: cell-based
Sequence of rat GluN1–4a^FA,TL/GluN3B receptors (Q8VHN2 25-1002, other chains not shown): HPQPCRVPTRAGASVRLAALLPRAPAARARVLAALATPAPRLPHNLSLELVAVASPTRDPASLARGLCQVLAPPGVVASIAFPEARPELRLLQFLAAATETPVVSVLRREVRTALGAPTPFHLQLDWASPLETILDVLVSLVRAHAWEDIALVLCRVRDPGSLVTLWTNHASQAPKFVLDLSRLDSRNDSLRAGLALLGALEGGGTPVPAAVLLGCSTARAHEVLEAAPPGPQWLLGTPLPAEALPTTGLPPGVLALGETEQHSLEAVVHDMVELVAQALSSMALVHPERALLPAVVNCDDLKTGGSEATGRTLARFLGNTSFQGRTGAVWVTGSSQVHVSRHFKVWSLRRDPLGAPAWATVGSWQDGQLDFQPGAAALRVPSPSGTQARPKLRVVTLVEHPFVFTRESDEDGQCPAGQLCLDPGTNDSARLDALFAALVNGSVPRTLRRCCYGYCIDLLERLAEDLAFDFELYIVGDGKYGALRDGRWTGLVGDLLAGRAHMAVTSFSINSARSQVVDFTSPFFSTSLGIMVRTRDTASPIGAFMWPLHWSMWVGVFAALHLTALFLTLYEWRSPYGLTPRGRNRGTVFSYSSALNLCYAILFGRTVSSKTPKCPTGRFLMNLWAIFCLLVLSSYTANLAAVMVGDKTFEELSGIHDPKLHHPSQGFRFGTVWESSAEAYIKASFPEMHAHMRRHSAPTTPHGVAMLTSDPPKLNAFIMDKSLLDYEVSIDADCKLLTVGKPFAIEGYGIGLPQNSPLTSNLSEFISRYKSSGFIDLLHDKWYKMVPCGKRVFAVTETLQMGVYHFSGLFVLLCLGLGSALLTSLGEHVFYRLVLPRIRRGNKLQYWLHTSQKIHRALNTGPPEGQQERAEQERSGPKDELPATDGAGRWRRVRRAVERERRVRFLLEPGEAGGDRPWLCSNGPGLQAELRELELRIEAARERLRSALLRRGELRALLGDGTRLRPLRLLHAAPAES

GluA1–4 AMPA receptors = assay: Selectivity test in Xenopus oocytes: AMPA receptors; type: cell-based, rat, human; conditions: 20 μM; 100 μM glutamate
[6] = system: GluN1/GluN2 NMDA receptors (GluN1 co-expressed with GluN2A-D); assay: Selectivity test in Xenopus oocytes: GluN1/GluN2 NMDA receptors; type: cell-based
[7] = target: human GluN1/GluN3A receptors (Homo sapiens, UniProt Q8TCU5); type: cell-based
Sequence of human GluN1/GluN3A receptors (Q8TCU5 24-1115, other chains not shown): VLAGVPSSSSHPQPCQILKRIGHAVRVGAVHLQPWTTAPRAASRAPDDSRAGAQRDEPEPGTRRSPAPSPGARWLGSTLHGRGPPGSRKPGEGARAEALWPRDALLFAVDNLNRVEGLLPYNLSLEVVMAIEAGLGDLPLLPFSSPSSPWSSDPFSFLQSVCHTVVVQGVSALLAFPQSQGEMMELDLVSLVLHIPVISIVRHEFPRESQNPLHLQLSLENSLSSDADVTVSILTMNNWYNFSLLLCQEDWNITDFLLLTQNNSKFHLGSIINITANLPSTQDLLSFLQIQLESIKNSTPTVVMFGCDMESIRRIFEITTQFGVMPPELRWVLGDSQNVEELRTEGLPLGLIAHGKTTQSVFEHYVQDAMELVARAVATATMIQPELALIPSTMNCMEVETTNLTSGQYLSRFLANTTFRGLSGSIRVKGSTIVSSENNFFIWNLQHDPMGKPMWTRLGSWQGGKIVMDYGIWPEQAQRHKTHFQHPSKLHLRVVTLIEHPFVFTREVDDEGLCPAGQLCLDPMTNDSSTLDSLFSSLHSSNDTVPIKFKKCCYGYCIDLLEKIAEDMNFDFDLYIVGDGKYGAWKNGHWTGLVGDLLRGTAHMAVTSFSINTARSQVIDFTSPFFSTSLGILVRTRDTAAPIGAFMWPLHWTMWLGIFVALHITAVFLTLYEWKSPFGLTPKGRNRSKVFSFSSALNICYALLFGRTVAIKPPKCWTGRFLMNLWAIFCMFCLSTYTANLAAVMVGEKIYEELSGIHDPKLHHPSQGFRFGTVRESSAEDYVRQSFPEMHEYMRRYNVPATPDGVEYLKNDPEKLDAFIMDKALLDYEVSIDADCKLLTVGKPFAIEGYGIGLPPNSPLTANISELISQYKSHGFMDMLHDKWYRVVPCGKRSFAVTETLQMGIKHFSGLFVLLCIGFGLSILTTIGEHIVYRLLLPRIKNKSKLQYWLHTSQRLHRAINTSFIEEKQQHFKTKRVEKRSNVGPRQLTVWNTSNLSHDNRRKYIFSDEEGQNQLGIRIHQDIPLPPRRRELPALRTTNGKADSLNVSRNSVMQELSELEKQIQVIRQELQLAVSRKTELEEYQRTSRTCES
Method in brief: (§1)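 Xenopus oocyte two-electrode voltage clamp at −40 mV, 23°C. Human GluN1/GluN3A or rat GluN1–4a/GluN3B, with GluN1:GluN3 cRNA at 1:3. […] Concentration–response data normalized to responses without test compound, fitted by Hill equation for IC50, slope and residual minimum. Percent inhibition was 100×(1−Idrug/Icontrol) at fitted maximum. IC50 taken from mean log(IC50); 8–9 oocytes.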

[8] = target: human GluN1^FA,TL/GluN3A receptors (Homo sapiens, UniProt Q8TCU5); type: cell-based
Sequence of human GluN1^FA,TL/GluN3A receptors (Q8TCU5 24-1115, other chains not shown): as above

[9] = target: rat GluN1/GluN3B receptors (rat GluN1–4a/GluN3B) (Rattus norvegicus, UniProt Q8VHN2); type: cell-based
Sequence of rat GluN1/GluN3B receptors (rat GluN1–4a/GluN3B) (Q8VHN2 25-1002, other chains not shown): as the sequence (Q8VHN2 25-1002, other chains not shown) above
Method in brief: as §1

[10] = system: GluN1/GluN2 NMDA receptors; type: cell-based; conditions: 30 μM; 0.5 mM NMDA puffs; mouse P8–15 slices
[11] = target: muscle nicotinic receptors (α1β1δγ) (Rattus norvegicus, UniProt P18916+P25108+P25109+P25110); assay: Selectivity test in Xenopus oocytes: muscle nicotinic receptors; type: cell-based; conditions: 20 μM; 1 μM acetylcholine
Method in brief: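 Two-electrode voltage clamp on Xenopus oocytes 2–5 days after cRNA injection; muscle nAChR subunits were injected 1:1:1:1. Recorded at 23°C and −40 mV in HEPES/BaCl2 saline, pH 7.4. Test compound at 20 μM was co-applied with agonist. Response was given as percent of control, taking control as the mean of responses before and after compound exposure.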

GluN1/GluN3A channels = GluN1/GluN3A channels (Mus musculus, UniProt A2AIR5); assay: Nonstationary variance analysis of neuronal glycine-evoked current responses; type: cell-based; conditions: 30 μM; VHOLD −60 mV; n = 5
Sequence of GluN1/GluN3A channels (A2AIR5 27-1135, other chains not shown): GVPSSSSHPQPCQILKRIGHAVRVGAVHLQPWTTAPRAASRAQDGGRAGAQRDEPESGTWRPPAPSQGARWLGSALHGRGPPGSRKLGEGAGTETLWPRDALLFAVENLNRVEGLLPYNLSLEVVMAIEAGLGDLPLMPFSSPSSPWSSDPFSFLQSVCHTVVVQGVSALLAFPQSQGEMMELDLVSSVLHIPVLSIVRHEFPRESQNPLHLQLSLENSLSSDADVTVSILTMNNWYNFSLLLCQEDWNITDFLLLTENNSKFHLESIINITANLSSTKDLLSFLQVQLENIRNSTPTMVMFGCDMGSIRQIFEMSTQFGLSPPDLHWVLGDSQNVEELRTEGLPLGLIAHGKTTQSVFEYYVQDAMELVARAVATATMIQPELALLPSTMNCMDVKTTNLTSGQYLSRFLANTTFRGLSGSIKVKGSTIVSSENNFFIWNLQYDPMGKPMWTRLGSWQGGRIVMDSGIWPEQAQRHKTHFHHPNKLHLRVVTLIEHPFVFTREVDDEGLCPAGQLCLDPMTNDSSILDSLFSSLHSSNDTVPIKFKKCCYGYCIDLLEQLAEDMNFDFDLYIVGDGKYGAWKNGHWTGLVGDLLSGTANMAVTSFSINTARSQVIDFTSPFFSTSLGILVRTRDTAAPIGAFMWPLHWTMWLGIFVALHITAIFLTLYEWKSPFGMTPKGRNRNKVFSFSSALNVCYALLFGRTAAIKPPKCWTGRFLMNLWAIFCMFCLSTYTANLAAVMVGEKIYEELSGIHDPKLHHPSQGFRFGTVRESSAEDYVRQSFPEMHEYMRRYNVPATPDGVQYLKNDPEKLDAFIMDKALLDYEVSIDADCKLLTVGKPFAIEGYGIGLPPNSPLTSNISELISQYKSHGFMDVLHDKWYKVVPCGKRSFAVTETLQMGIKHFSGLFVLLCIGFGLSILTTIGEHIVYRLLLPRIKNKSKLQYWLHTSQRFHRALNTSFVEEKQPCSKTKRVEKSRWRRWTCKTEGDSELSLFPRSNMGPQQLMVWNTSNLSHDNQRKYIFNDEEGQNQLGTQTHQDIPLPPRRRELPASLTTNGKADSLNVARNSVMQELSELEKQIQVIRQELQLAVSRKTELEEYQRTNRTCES
Method in brief: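 Acute mouse hippocampal slices (P8–15), CA1 pyramidal cells, whole-cell at −60 mV, 32°C ACSF with gabazine, NBQX, DL-APV, strychnine and 1 μM CGP-78608. […] Compound at 30 μM or 0.15% DMSO bath-applied. Ten deactivation phases per condition at steady state, split into 50 segments, high-passed at 1 Hz. Variance–current fit gave unitary current; chord conductance assumed 0 mV reversal.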

[12] = target: native GluN1/GluN3A receptors (Mus musculus, UniProt A2AIR5); type: cell-based; conditions: 30 μM; 1 μM CGP-78608; 10 mM glycine puffs; mouse P8–15 slices
Sequence of native GluN1/GluN3A receptors (A2AIR5 27-1135, other chains not shown): as above

[13] = system: GABA receptors (GABAA α1β2γ2S, GABAC ρ1); assay: Selectivity test in Xenopus oocytes: GABA receptors; type: cell-based, rat; conditions: 20 μM; 100 μM GABA
α2β4 nicotinic receptors = α2β4 nicotinic receptors (Rattus norvegicus, UniProt P09483+P12390); assay: Selectivity test in Xenopus oocytes: α2β4 nicotinic receptors; type: cell-based; conditions: 20 μM; 10 μM acetylcholine
Sequence of α2β4 nicotinic receptors (P09483 31-630): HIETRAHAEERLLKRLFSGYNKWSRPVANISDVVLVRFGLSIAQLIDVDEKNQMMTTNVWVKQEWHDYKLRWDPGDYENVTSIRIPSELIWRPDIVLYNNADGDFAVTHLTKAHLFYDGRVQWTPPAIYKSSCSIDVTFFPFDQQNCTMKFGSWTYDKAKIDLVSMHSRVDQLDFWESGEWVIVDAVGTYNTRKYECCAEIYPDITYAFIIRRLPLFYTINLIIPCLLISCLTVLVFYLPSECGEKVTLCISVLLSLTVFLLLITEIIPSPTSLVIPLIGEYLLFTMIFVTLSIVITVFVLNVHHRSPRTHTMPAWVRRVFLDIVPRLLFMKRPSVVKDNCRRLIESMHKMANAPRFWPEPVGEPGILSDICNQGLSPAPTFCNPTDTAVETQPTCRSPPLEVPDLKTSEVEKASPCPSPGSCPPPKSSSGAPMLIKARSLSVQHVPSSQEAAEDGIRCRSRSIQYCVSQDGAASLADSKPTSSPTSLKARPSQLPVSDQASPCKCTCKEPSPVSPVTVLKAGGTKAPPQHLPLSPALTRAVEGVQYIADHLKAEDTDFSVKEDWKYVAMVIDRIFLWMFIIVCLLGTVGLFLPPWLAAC
Sequence of α2β4 nicotinic receptors (P12390 25-500): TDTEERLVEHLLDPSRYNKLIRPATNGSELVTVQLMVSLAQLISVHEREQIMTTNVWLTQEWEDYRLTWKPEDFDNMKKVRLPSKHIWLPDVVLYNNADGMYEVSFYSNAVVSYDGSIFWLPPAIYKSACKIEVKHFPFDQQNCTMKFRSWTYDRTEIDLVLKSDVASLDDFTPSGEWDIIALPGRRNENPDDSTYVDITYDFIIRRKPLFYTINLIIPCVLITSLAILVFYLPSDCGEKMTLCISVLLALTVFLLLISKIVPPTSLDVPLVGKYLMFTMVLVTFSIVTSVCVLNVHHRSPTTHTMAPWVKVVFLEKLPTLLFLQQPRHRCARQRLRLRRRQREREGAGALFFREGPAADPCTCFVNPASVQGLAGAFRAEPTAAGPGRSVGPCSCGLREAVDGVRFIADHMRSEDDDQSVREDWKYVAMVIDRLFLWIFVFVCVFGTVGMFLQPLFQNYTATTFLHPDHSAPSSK

glycine receptors (α1) = target: T1, glycine receptors (α1) (Rattus norvegicus, UniProt P07727); assay: Selectivity test in Xenopus oocytes: glycine receptors; type: cell-based; conditions: 20 μM; 100 μM glycine
T1 sequence (P07727 29-457): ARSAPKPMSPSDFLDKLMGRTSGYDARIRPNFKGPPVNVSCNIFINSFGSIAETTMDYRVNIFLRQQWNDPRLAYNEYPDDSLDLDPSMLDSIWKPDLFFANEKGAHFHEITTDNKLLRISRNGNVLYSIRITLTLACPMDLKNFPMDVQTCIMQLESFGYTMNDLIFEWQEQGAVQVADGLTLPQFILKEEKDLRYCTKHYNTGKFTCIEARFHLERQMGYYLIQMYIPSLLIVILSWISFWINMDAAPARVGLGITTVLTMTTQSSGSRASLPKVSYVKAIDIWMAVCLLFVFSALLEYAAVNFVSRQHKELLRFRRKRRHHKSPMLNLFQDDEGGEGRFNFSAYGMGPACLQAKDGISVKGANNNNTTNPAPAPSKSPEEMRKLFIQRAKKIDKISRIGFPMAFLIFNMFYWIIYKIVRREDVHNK

[14] = target: T2, P2X receptors (human P2X2) (Homo sapiens, UniProt Q9UBL9); assay: Selectivity test in Xenopus oocytes: purinergic receptors; type: cell-based; conditions: 20 μM; 9 μM ATP
T2 sequence (Q9UBL9 1-471): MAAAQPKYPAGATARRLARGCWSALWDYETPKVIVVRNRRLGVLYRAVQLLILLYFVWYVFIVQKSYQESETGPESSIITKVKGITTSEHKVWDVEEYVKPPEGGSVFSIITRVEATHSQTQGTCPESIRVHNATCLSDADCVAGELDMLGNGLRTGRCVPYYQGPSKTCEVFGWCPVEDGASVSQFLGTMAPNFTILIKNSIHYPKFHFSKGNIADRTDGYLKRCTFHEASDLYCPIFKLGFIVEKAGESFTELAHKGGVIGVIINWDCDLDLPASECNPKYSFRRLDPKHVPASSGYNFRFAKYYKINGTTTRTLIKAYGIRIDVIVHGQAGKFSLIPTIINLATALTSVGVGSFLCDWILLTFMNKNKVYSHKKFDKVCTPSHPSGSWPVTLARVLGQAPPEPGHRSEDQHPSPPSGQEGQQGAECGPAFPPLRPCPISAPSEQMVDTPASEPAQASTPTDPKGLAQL

GluN3A = conditions: read-out: EC50 of glycine at GluN3A; ref Grand et al., 2018; Kvist et al., 2013a; cited from earlier work
GluN1 = conditions: read-out: EC50 of glycine at GluN1; ref Grand et al., 2018; Kvist et al., 2013a; cited from earlier work
[15] = 500 nM CGP-78608 plus 100 μM glycine

Structure (SMILES): O=C(O)c1cc(C(=O)c2ccc(Cl)cc2Cl)c[nH]1 [TK30]
preference for GluN1/GluN3 over GluN1/GluN2 receptors (GluN1/GluN3 receptors [1]): 5- to 10 fold

Structure (SMILES): C[C@@H](NCc1cc(Br)cc2[nH]c(=O)c(=O)[nH]c12)P(=O)(O)O.Cl [CGP-78608, [(1 S)-1-[[(7-bromo-1,2,3,4-tetrahydro-2,3-dioxo-5-quinoxalinyl)methyl]amino]ethyl]phosph onic acid hydrochloride]
effect on activation of GluN1/GluN3 receptors (GluN1/GluN3 receptors [2]): can dramatically enhance activation of GluN1/GluN3 receptors

activity at kainate receptors [3]: virtually no activity | activity at alpha7 nicotinic receptors [4]: virtually no activity | IC50 [5]: 5.2 µM | % inhibition at saturating concentrations determined from the fitted curve ([5]; data not shown): 82% | activity at AMPA receptors (GluA1–4 AMPA receptors): virtually no activity | activity at GluN1/GluN2 NMDA receptors ([6]; 20 μM, 100 μM glutamate/100 μM glycine): virtually no activity | activity at recombinant GluN1/GluN2 NMDA receptors (library screen) ([6]; screen): no detectable activity | Slope (Hill slope, Fig. 1D) [7, 15]: 1.5 | minimum (residual current at saturating concentration, Fig. 1D) [7, 15]: 15% | % Inhibition (fitted maximum at saturating test compound) ([7]; pH 7.4, 0.5 μM CGP-78608): 85% | response in the presence of compound, % of control ([8]; 10 μM EU1180–438, 1 mM glycine): 29 ± 4.2 % of control | response in the presence of compound, % of control ([8]; 10 μM EU1180–438, 3 mM glycine): 29 ± 4.2 % of control | IC50 ([8]; IC50, pH 6.8): 4.2 µM | IC50 ([8]; IC50, pH 7.4, 1 mM glycine, holding potential −40 mV, mean of individual fits): 3.5 µM | % Inhibition (fitted maximum at saturating test compound) ([8]; pH 6.8): 72% | % Inhibition (fitted maximum at saturating test compound) ([8]; pH 7.4, 1 mM glycine, −40 mV): 82% | Slope (Hill slope, Fig. 1C) ([8]; responses activated by 1000 μM glycine): 1.3 | Slope (Hill slope, Fig. 1D) [9, 15]: 1.5 | minimum (residual current at saturating concentration, Fig. 1D) [9, 15]: 7% | % Inhibition (fitted maximum at saturating test compound) ([9]; pH 7.4, 0.5 μM CGP-78608): 93% | activity at muscle nicotinic receptors [11]: modestly inhibited | average chord conductance of GluN1/GluN3A channels in the presence of compound (GluN1/GluN3A channels): 6.3 ± 0.90 pS | activity at GABA receptors [13]: virtually no activity | activity at α2β4 nicotinic receptors (α2β4 nicotinic receptors): modestly inhibited | activity at glycine receptors (glycine receptors (α1)): virtually no activity | activity at P2X receptors [14]: inactive
Structure (SMILES): COc1ccc(OCC(c2ccc(OC)cc2)N2Cc3ccccc3C2=O)cc1 (stereo not shown) [EU1180–438, 2-(2-(4-methoxyphenoxy)-1-(4-methoxyphenyl)ethyl)isoindolin-1-one]
dependence of inhibition on glycine concentration ([8]; 10 μM EU1180–438, 1 mM vs 3 mM glycine): not altered by increasing glycine concentration | effect on NMDA-activated responses mediated by GluN1/GluN2 NMDA receptors [10]: does not affect current responses; also recorded: not modulated | effect on glycine-activated responses of native GluN1/GluN3A receptors [12]: inhibited significantly; also recorded: strong inhibition

Structure (SMILES): O=c1[nH]c2nonc2nc1O [TK80]
preference for GluN1/GluN3 over GluN1/GluN2 receptors (GluN1/GluN3 receptors [1]): 5- to 10 fold

Structure (SMILES): NCC(=O)O [glycine]
EC50 (GluN3A): 10 to 60 µM | EC50 (GluN1): […]
